Shown are actives, neighbours in structure and some others; about 2.3% of the full set was active somewhere.
TRPC6 inh = mouse TRPC6 channel inhibitors, primary screen, cell-based, HEK293, membrane potential dye; Short transient receptor potential channel 6 (Mus musculus), Q61143; B-score at 10 µM; ACh-evoked depolarization; hits give low values; actives 1.1% (n = 310,000); AID 2553, 2010;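 active = B-score under library mean minus 3 SD, initial fluorescence not abnormally high, positive integrated signal ratio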;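 note: B-score derived from integrated fluorescence ratio over the kinetic read; more negative B-score means stronger inhibition of depolarization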
Target sequence (Q61143 whole entry, looked up): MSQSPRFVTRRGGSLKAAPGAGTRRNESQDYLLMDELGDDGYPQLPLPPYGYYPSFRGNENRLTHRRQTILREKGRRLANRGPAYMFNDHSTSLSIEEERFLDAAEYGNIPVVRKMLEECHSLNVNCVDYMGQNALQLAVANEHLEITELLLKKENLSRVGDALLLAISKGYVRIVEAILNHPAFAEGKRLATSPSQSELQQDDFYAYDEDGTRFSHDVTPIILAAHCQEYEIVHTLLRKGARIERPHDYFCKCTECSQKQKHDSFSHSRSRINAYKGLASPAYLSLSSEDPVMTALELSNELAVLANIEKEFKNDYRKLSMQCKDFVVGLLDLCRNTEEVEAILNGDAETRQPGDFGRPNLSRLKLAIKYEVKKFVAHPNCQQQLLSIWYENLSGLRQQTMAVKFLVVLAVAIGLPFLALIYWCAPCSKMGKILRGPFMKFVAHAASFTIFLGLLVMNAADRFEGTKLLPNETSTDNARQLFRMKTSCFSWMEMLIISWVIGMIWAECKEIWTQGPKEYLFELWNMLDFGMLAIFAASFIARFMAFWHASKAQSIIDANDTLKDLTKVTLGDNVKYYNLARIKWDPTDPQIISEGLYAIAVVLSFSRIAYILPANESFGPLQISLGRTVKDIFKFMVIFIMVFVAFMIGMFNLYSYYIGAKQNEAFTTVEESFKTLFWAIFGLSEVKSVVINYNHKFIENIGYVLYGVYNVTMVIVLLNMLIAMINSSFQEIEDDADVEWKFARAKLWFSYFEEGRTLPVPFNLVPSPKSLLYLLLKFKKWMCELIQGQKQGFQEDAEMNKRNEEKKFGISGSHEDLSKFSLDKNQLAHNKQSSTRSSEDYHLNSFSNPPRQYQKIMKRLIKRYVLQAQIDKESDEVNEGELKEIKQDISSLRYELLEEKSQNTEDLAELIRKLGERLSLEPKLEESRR
TRPC4 act = activators of mouse TRPC4 channel, primary screen, Fluo4 calcium, HEK293 TRPC4beta/mu-opioid cells | Fluo4 calcium fluorescence; hits give high values | B-score at 10 µM | actives 0.49% (n = 310,000);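 active = B-score above 5 SD of library B-scores, and initial fluorescence ratio not above library mean plus 5 SD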;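 note: positive B-score marks a calcium rise read as TRPC4 activation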
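Incubation: 45 min room-temperature Fluo4 loading, 110 s read / System: HEK293 cells stably co-expressing mouse TRPC4beta and mu-opioid receptor / Signal: Fluo4 fluorescence, kinetic / Control set: buffer (low) and maximal DAMGO (high) / Measure: integrated baseline-normalised fluorescence ratio, converted to per-well B score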
TRPC4 PAM = positive allosteric modulators of TRPC4, primary screen, cell-based, mouse TRPC4beta, HEK293 mu-opioid, Fluo-4 calcium; Short transient receptor potential channel 4 (Mus musculus), Q9QUQ5; DAMGO EC20, Fluo-4 Ca2+ flux; hits give high values; B-score at 10 µM; actives 0.42% (n = 310,000);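 active = B-score of calcium response area above 5 SD of library B-scores, with initial fluorescence ratio within 5 SD of library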;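 note: B-score of integrated fluorescence ratio over time as area under calcium response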
TRPC6 activator = mouse TRPC6 channel activators, primary screen, cell-based, HEK293, membrane potential dye; Short transient receptor potential channel 6 (Mus musculus), Q61143; HEK293-TRPC6 membrane potential dye fluorescence; hits give high values; B-score at 10 µM; actives 0.13% (n = 310,000);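 active = B-score of the integrated fluorescence ratio above library mean plus 3 SD, and starting fluorescence ratio within library mean plus 5 SD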;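 note: higher score means more depolarization so channel activation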
TRPC4 block = inhibitors of mouse TRPC4 channel, primary screen, Fluo4 calcium, HEK293 TRPC4beta/mu-opioid cells; AID 2247, 2010; actives 0.39% (n = 300,000); DAMGO-evoked Fluo4 calcium flux; hits give low values; Short transient receptor potential channel 4 (Mus musculus), Q9QUQ5; B-score at 10 µM;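 active = B-score over 3 SD under the library average, no early fluorescence shift, positive overall ratio signal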
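Signal: kinetic Fluo4 fluorescence imaging of calcium influx. Material: stable TRPC4beta/mu-opioid receptor HEK293 cells. Probe or stimulus: DAMGO in two steps, submaximal then maximal.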
* hit, by the source's call; i = inactive.

SMILES	TRPC6 inh	TRPC4 act	TRPC4 PAM	TRPC6 activator	TRPC4 block
NC(=O)c1ccc(Oc2ccc3c(c2)CCC3)c([N+](=O)[O-])c1	i	i	24*	i	i
O=C(NCc1cccnc1)C1CCCN(Cc2cnn(-c3ccccc3)c2-n2cccc2)C1 (stereo not drawn)	i	87*	i	i	i
O=C(CN(Cc1ccccc1)C(=O)CCC(=O)Nc1nccs1)NCc1ccc(F)cc1	i	i	i	i	i
Cc1ccc(C)c(N2CCN(CCCNC(=O)Cn3c(=O)c4cccn4c4cccnc43)CC2)c1	i	i	i	i	-5*
CCCN1CCC(NC(=O)Cc2ccc(C)cc2)CC1	i	62*	10*	i	i
COc1ccccc1CNc1ncc(-c2ccc(F)cc2)n1C	i	i	i	i	i
CCOC(=O)C1(Cc2ccccc2)CCN(Cc2cccc3nccnc23)CC1	i	i	i	i	i
OCc1cn(-c2ccccc2)nc1-c1ccc(Br)cc1	i	i	i	i	i
O=C(COc1ccc(C(=S)N2CCCC2)cc1)Nc1ccccc1C(F)(F)F	i	i	i	i	i
O=C(CSc1nnnn1-c1cccnc1)Nc1ccccc1F	i	i	i	i	i
CC(C)c1c(O)nc(SCCN(C)C)[nH]c1=O	i	i	35*	i	i
Cc1ccc(C)c(-n2cc(CNCCCn3cccn3)c(-c3ccccc3)n2)c1	i	205*	i	i	i
O=C1OC(N2CCN(C/C=C/c3ccccc3)CC2)c2ccccc21 (stereo not drawn)	i	83*	i	i	i
CC(Nc1ncnc2sccc12)c1ccccc1 (stereo not drawn)	i	i	i	i	i
Cn1cc(C(=O)N2CCN(c3ccccc3)CC2)c(=O)c2cc(S(=O)(=O)N3CCCC3)ccc21	i	i	i	i	i
COc1ccc(-n2cc(CNCCCn3ccnc3)c(-c3ccccc3Cl)n2)cc1	i	i	i	i	i
CCCOc1cc(C)c(S(=O)(=O)n2ccc(C)n2)cc1C	i	i	13*	i	i
CC(C)Oc1ccccc1C1CC(=O)Nc2cc3c(cc21)OCCO3 (stereo not drawn)	i	i	82*	i	i
O=C(Nc1ccccc1)C1=C[C@H](c2ccccc2)C[C@H](OCc2ccc(CO)cc2)O1	i	i	12*	i	i
CCc1nc(CN2CCCC(C(=O)c3ccc4c5c(cccc35)CC4)C2)c(C)[nH]1 (stereo not drawn)	i	116*	i	i	i
Cc1ccc(O)c(NC(=S)NC(=O)Cc2ccc(Cl)cc2)c1	i	i	12*	i	i
COc1ccc(C2=CC(=O)C=CC2=O)cc1	i	91*	i	i	i
CCOC(=O)C1CCN(S(=O)(=O)c2c[nH]c(=O)[nH]c2=O)CC1	i	i	i	i	i
O=C(Nc1ccc(C(=O)OC[C@@H]2CCCN3CCCC[C@H]23)cc1)c1cccc(Br)c1	i	i	i	i	i
CCOc1ccccc1N(CC(=O)N1CCOCC1)S(=O)(=O)c1ccc(SC)cc1	i	175*	i	i	i
SMILES	TRPC6 inh	TRPC4 act	TRPC4 PAM	TRPC6 activator	TRPC4 block
O=C(O)C1Cc2ccccc2CN1C(=O)CSc1nnc2ccccn12 (stereo not drawn)	i	i	i	i	i
O=C(NCCO)C(=O)NCC1CCCN1S(=O)(=O)c1cccs1 (stereo not drawn)	i	i	i	i	i
CN(C)c1ccc(NC(=O)CN2CCC(O)(c3ccccc3)CC2)cc1	i	i	i	i	i
c1ccc(COc2cccc(CNCc3cccnc3)c2)cc1	i	i	i	i	-6*
CN(C)CCCN(C(=O)c1ccc(S(=O)(=O)N2CCc3ccccc3C2)cc1)c1nc2c(F)cc(F)cc2s1	i	58*	i	i	i
CCOC(=O)C1CCCN(CCC(=O)Nc2cccc(C)c2)C1 (stereo not drawn)	i	54*	i	i	i
COCCN(C(=S)Nc1cccc(C)c1)C(C)c1cccnc1 (stereo not drawn)	i	i	i	i	i
C=CCNC(=O)C(=O)NCC1CCCN1S(=O)(=O)c1cccs1 (stereo not drawn)	i	i	86*	i	i
O=C(NCCc1ccccn1)C(F)(F)C(F)(F)C(F)(F)C(F)(F)C(F)(F)C(F)(F)C(F)(F)C(F)F	i	165*	i	i	i
O=c1c2cc(O)c(O)cc2oc2cc(O)c(C3OC(CO)C(O)C(O)C3O)c(O)c12 (stereo not drawn)	i	i	i	i	i
COc1cc(NC(=O)CSc2nnc3ccc(-c4cccnc4)nn23)cc(OC)c1	i	i	i	i	i
COC(=O)c1cnc(Oc2c(Cl)cc(N)cc2Cl)cc1C(F)(F)F	i	i	22*	i	i
CCOc1ccc(Br)cc1S(=O)(=O)Nc1ccc(Cl)c(S(=O)(=O)N(CC)c2ccccc2)c1	i	i	i	i	i
CCOC(=O)C1(Cc2cccc(F)c2)CCN(Cc2cn(CC)nc2C)CC1	i	78*	i	i	i
COc1ccc(C2C(O)C(c3c[nH]c4ccccc34)=NN2C(=O)CCl)cc1 (stereo not drawn)	i	i	21*	i	i
COc1ccc2sc(N(CCCN(C)C)C(=O)c3ccc(S(=O)(=O)N(C)Cc4ccccc4)cc3)nc2c1	i	i	i	i	i
CCCCN(C)CCC(=O)Nc1ccc2c(c1)CCC2	i	63*	i	i	i
COCCn1c(SCC(=O)Nc2ccc(S(=O)(=O)N3CCOCC3)cc2)nc2ccccc21	i	i	31*	i	i
COc1ccccc1N1CCN(Cc2cc(=O)c(OCC(=O)NC3CCCC3)co2)CC1	i	i	108*	i	i
COc1ccccc1C(=O)C1CCCN(C(=O)c2ccccc2Cl)C1 (stereo not drawn)	i	i	i	i	i
Cc1ccc2cc(CN(CCN3CCCC3)C(=O)Nc3ccc(F)cc3)c(=O)[nH]c2c1C	i	i	i	i	i
CC(NC(=O)COc1ccccc1F)C1CC2CCC1C2 (stereo not drawn)	i	i	i	i	i

Assay outcomes (PubChem BioAssay)
